The results in this text go back to ChEMBL document CHEMBL4342410, “Design and Discovery of N-(3-(2-(2-Hydroxyethoxy)-6-morpholinopyridin-4-yl)-4-methylphenyl)-2-(trifluoromethyl)isonicotinamide, a Selective, Efficacious, and Well-Tolerated RAF Inhibitor Targeting RAS Mutant Cancers: The Path to the Clinic” (J Med Chem, 2020).

Series [1] in a line: Solubility of compound in pH 6.8 Cl-free PBS buffer by shake-flask assay. It counts as physicochemical. The essentials:
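Shake-flask solubility measured in chloride-free PBS at pH 6.8.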

Series [2] is described as follows: Apparent permeability across basolateral to apical side in human Caco2 cells at pH 7.4 by LC/MS/MS analysis. It counts as ADME, cell-based. Particulars: Caco-2, pH 7.4. (Passage across Caco-2 layers is used to estimate intestinal permeability.)
A short description of series [3]: Intrinsic clearance in human liver microsomes. It counts as ADME, Microsome. Particulars: read-out: CLH.
The target in series [4] is T1, RAF proto-oncogene serine/threonine-protein kinase (Homo sapiens, UniProt P04049). Nature of the series: Inhibition of CRAF in human Calu6 cells assessed as reduction MEK phosphorylation measured after 1 hr by sandwich ELISA. It is filed as cell-based. Background: In an ELISA, binding on a coated surface is turned into a signal by an enzyme label.
A further series deals with Cytochrome P450 3A4 (Homo sapiens, UniProt P08684). Nature of the series: Time dependent inhibition of CYP3A4 in human liver microsomes assessed as inactivation rate constant at 10 uM using midazolam as substrate incubated prior to substrate addition and measured after 6 mins in presence of NADPH. It is filed as ADME. Particulars: 0.1 h. The essentials:
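Human liver microsomes (0.5 mg/mL) preincubated with test compound at 10 µM and 1 mM NADPH in phosphate buffer at 37 °C for 0, 5, 15 and 30 min. Mixture then diluted 20-fold and incubated with midazolam (20 µM) at 37 °C for 6 min to measure residual CYP3A4 activity. kobs taken as the initial rate of decline of activity versus preincubation time.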
(Liver microsomes are a subcellular fraction often used to study metabolism.)

The test system of a further series is Calu-6. In words: Antiproliferative activity against human Calu6 cells harboring KRAS Q61K mutant assessed as reduction in cell viability after 72 hrs by CellTiter-Glo assay. It counts as functional, cell-based. The following applies: Calu-6, 72 h.
The target of series [5] is RAF proto-oncogene serine/threonine-protein kinase (Homo sapiens, UniProt P04049, Y340E/Y341E). In words: Inhibition of CRAF Y340E/Y341E mutant (unknown origin) using human MEK1 K97R mutant as substrate pretreated for 30 mins followed by substrate addition measured after 40 mins by alphascreen assay.
A short description of series [6]: Apparent permeability across apical to basolateral side in human Caco2 cells at pH 7.4 by LC/MS/MS analysis. It is filed as ADME, cell-based. The following applies: Caco-2, pH 7.4.
Series [7] in a line: Drug level in rat hepatocytes treated with RAF709 at 10 uM measured after 3 hrs by LC-MS/MS analysis. It is filed as ADME, cell-based, Hepatocyte.
A short description of series [8]: Drug level in human hepatocytes treated with RAF709 at 10 uM measured after 3 hrs by LC-MS/MS analysis. It counts as ADME, cell-based, Hepatocyte.
A short description of series [9]: Drug level in dog hepatocytes treated with RAF709 at 10 uM measured after 3 hrs by LC-MS/MS analysis. It counts as ADME, cell-based, Canis lupus familiaris, Hepatocyte.
The nature of series [10]: Stability in human hepatocytes assessed as parent compound remaining at 10 uM measured after 3 hrs by LC-MS/MS analysis. It counts as ADME, cell-based, Hepatocyte. Particulars: read-out: Stability.
A short description of series [11]: Stability in rat hepatocytes assessed as parent compound remaining at 10 uM measured after 3 hrs by LC-MS/MS analysis. It is filed as ADME, cell-based, Hepatocyte.
A short description of series [12]: Drug metabolism in rat hepatocytes assessed as amide hydrolysis at 10 uM measured after 3 hrs by LC-MS/MS analysis. It is filed as ADME, cell-based, Hepatocyte.
Series [13] in a line: Drug metabolism in human hepatocytes assessed as amide hydrolysis at 10 uM measured after 3 hrs by LC-MS/MS analysis. It counts as ADME, cell-based, Hepatocyte.
A short description of series [14]: Stability in dog hepatocytes assessed as parent compound remaining at 10 uM measured after 3 hrs by LC-MS/MS analysis. It counts as ADME, cell-based, Canis lupus familiaris, Hepatocyte. The following applies: read-out: Stability.
The target of series [15] is T1, RAF proto-oncogene serine/threonine-protein kinase. In words: Activation of CRAF in human Calu6 cells assessed as induction of MEK phosphorylation at 3 uM measured after 1 hr by sandwich ELISA. It counts as cell-based.
Series [16] shares this target. In words: Inhibition of CRAF in human Calu6 cells assessed as reduction MEK phosphorylation up to 24 uM measured after 1 hr by sandwich ELISA. It counts as cell-based.
A short description of series [17]: Stimulation of BRAF-CRAF dimerization in human HCT116 cells measured after 2 hrs by NanoBit luciferase complementation assay. It counts as cell-based.

≈ marks a conversion by molar mass, not a printed value. Calls of active or inactive are those of the source. The calls are words filed in the database; no cut-off is given here. A value given as a limit tells only on which side of the number the result lay.

T1 sequence (P04049 whole entry): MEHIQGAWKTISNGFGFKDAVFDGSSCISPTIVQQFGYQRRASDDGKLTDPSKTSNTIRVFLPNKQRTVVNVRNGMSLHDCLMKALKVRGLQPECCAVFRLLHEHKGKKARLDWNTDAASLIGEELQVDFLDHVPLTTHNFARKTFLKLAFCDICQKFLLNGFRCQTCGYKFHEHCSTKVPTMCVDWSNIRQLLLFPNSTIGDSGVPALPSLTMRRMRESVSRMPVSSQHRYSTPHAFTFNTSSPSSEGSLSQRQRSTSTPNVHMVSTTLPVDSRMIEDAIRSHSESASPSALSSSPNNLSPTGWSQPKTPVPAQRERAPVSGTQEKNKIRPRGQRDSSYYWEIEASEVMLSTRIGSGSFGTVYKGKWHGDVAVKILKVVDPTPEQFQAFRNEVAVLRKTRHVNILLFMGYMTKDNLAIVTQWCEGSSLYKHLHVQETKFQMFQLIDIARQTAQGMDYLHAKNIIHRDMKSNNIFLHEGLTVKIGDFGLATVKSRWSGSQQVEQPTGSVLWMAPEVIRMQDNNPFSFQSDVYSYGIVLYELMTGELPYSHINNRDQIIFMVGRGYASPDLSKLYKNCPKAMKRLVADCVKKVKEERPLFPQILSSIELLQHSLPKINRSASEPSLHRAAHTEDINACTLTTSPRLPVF
Sequence of RAF proto-oncogene serine/threonine-protein kinase (Homo sapiens, UniProt P04049, Y340E/Y341E) (P04049 whole entry Y340E/Y341E): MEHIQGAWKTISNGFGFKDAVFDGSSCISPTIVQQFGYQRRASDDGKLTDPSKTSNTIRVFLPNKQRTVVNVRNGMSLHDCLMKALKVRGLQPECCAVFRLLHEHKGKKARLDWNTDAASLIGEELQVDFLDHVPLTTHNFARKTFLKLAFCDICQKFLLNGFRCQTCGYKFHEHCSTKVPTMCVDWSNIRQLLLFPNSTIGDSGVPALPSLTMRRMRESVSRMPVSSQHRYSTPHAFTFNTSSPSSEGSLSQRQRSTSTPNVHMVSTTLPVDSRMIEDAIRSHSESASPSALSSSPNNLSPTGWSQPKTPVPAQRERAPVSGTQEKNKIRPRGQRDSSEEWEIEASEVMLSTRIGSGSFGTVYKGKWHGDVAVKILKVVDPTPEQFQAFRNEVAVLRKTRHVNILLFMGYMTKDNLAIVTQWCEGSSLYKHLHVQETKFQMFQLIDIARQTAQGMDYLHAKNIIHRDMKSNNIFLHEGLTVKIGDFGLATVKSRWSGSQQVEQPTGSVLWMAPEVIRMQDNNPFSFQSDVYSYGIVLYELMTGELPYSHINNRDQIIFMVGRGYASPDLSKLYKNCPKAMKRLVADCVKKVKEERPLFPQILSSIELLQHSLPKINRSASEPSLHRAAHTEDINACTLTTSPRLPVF
Sequence of Cytochrome P450 3A4 (P08684 whole entry): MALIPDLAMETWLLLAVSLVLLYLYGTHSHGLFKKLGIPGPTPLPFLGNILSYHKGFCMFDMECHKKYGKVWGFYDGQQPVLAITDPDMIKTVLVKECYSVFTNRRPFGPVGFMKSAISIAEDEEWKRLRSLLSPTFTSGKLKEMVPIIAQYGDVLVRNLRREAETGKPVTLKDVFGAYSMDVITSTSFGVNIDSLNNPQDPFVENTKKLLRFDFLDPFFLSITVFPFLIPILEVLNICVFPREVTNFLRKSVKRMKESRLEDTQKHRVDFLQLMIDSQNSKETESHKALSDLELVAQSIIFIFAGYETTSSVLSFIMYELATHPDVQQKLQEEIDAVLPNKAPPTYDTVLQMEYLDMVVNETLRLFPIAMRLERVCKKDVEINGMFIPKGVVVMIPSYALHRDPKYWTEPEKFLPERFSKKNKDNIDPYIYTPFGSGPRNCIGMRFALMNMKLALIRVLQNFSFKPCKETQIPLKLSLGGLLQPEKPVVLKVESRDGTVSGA

`Cc1ncc(NC(=O)c2ccnc(C(C)(F)F)c2)cc1-c1cc(NCCO)nc(N2CCOCC2)c1` came in with a solubility (thermodynamic) in series [1] of 730 µM (≈ 364 µg/mL). Also, the Papp B→A in series [2] is 34 ×10⁻⁶ cm/s. Also, in [3], the microsomal CLint is 10.4 µL/min/mg. Further, the half-maximal effective concentration (EC50) in series [4] worked out at 27 nM; with Calu-6, 6220 nM. Further, the K on Cytochrome P450 3A4 amounted to 0.035 min⁻¹. In addition, the IC50 in [5] was 0.7 nM. Also, the Papp A→B in [6] is 3 ×10⁻⁶ cm/s.
With `Cc1ccc(NC(=O)c2ccnc(C(C)(C)C#N)c2)cc1-c1cc(N2CCOCC2)c(=O)n(C)n1`, the solubility (thermodynamic) in series [1] stood at 33.9 µM (≈ 16 µg/mL). Besides, in [2], the Papp B→A is 49 ×10⁻⁶ cm/s. Besides, the microsomal CLint in series [3] was 15.5 µL/min/mg. Moreover, the EC50 in series [4] turned out to be 52 nM; in the series with Calu-6, 1350 nM. In series [6], the apparent permeability from apical to basolateral (Papp A→B) worked out at 6.3 ×10⁻⁶ cm/s.
As to `Cc1ncc(NC(=O)c2cccc(C(F)(F)F)c2)cc1-c1cnc(OC2CCOCC2)c(N(CCO)CCO)c1`, the Drug uptake entry in [7], in [8] and in series [9] was “Active” each time.
On to `Cc1ccc(NC(=O)c2ccnc(C(F)(F)F)c2)cc1-c1cc(NCCO)nc(N2CCOCC2)c1`, for which the solubility (thermodynamic) in series [1] stood at 36.3 µM (≈ 18.2 µg/mL). Besides, the Papp B→A in series [2] is 53 ×10⁻⁶ cm/s. Further, the microsomal CLint in [3] came to 20.5 µL/min/mg. In addition, the EC50 in series [4] is 8 nM; in the series on Calu-6, 510 nM. In addition, the K at Cytochrome P450 3A4 was 0.035 min⁻¹. In series [5], the half-inhibitory concentration (IC50) worked out at 0.6 nM. Also, the Papp A→B in series [6] is 5 ×10⁻⁶ cm/s.
Turning to `Cc1ncc(NC(=O)c2cccc(C(F)(F)F)c2)cc1-c1cc(N2CCOCC2)c(OC2CCOCC2)nn1`, in series [1], the solubility (thermodynamic) turned out to be 59.6 µM (≈ 32.4 µg/mL). Further, the Papp B→A in [2] came out at 51 ×10⁻⁶ cm/s. The microsomal CLint in series [3] is 7.7 µL/min/mg. The 50% effective concentration (EC50) in series [4] worked out at 8 nM; with Calu-6, 880 nM. In addition, the apparent permeability from apical to basolateral (Papp A→B) in series [6] came to 4.4 ×10⁻⁶ cm/s.
`Cc1ncc(NC(N)=O)cc1-c1cnc(OC2CCOCC2)c(N2CCOCC2)c1`: the Drug uptake result in series [7], in series [8] and in series [9] was “Active” throughout.
For `Cc1ncc(NC(=O)c2cccc(C(F)(F)F)c2)cc1-c1cnc(OC2CCOCC2)c(N2CCOCC2)c1`, the remaining at 3 h, 10 µM turned out to be 44% in [10] and 74% in series [14]. Moreover, in series [11], the Stability is given as 36%. Moreover, the Drug metabolism in series [12] is reported as 20%; in series [13], less than 1%. Also, in series [3], the microsomal CLint came out at 94 µL/min/mg.
As to `Cc1ncc(NC(=O)c2cccc(C(F)(F)F)c2)cc1-c1cnc(O[C@H]2CCOC[C@H]2F)c(N2CCOCC2)c1`, in [1], the thermodynamic solubility was 25 µM (≈ 14 µg/mL). For the same molecule, in [2], the basolateral-to-apical permeability (Papp B→A) amounted to 20 ×10⁻⁶ cm/s. Also, the microsomal CLint in [3] was 65.5 µL/min/mg. Further, in the series on Calu-6, the EC50 was determined as 340 nM. For the same molecule, in series [6], the apical-to-basolateral permeability (Papp A→B) was determined as 16 ×10⁻⁶ cm/s.
On to `Cc1ncc(N)cc1-c1cnc(OC2CCOCC2)c(N2CCOCC2)c1`, for which the Drug uptake entry in [7], in [8] and in [9] was “Active” in each case.
`[2H]C1(Oc2ncc(-c3cc(NC(=O)c4cccc(C(F)(F)F)c4)cnc3C)cc2N2CCOCC2)CCOCC1` came in with a thermodynamic solubility in series [1] of 104 µM (≈ 56.5 µg/mL). The microsomal CLint in [3] is 88 µL/min/mg. Besides, in the series with Calu-6, the concentration giving a half-maximal response (EC50) amounted to 400 nM.
Regarding `Cc1ncc(NC(=O)c2cccc(C(F)(F)F)c2)cc1-c1cnc(OC(CCO)CCO)c(N2CCOCC2)c1`, the Drug uptake result in series [7], in [8] and in series [9] was “Active” each time.
For `CC(C)(C)c1nc(-c2cccc(NS(=O)(=O)c3c(F)cccc3F)c2F)c(-c2ccnc(N)n2)s1` [DABRAFENIB], the outcome in series [15] was Active. The inhibition entry in [16] is “inactive”. For the same molecule, the half-maximal effective concentration (EC50) entry in series [17] was “Not Active”.
As for `CO[C@H]1COCC[C@@H]1Oc1ncc(-c2cc(NC(=O)c3cccc(C(F)(F)F)c3)cnc2C)cc1N1CCOCC1`, the solubility (thermodynamic) in series [1] was 43 µM (≈ 24.6 µg/mL). Further, the microsomal CLint in series [3] was 302 µL/min/mg. In addition, the EC50 in series [4] came to 21 nM; in the series on Calu-6, 1760 nM. The half-inhibitory concentration (IC50) in series [5] worked out at 1.7 nM.
In the case of `Cc1ncc(NC(=O)c2cccc(C(F)(F)F)c2)cc1-c1c[nH]c(=O)c(N2CCOCC2)c1`, in series [1], the solubility (thermodynamic) turned out to be 55 µM (≈ 25.2 µg/mL). In series [2], the basolateral-to-apical permeability (Papp B→A) was 43 ×10⁻⁶ cm/s. The Drug uptake entry in [7], in series [8] and in series [9] was “Active” throughout. Further, the microsomal CLint in [3] worked out at 9.4 µL/min/mg. Also, the EC50 with Calu-6 came out at 3910 nM. For the same molecule, the apparent permeability from apical to basolateral (Papp A→B) in series [6] is 0.3 ×10⁻⁶ cm/s.
Regarding `Cc1ccc(NC(=O)c2cccc(C(F)(F)F)c2)cc1-c1cc(N2CCOCC2)ncn1`, in [1], the thermodynamic solubility is 13 µM (≈ 5.75 µg/mL). In [2], the Papp B→A amounted to 41 ×10⁻⁶ cm/s. Moreover, the microsomal CLint in [3] was 43.3 µL/min/mg. For the same molecule, the EC50 in the series on Calu-6 was 5280 nM.
Molecule `Cc1ccc(NC(=O)c2cccc(C(F)(F)F)c2)cc1-c1cc(N2CCOCC2)nc(NCCO)n1` registered a solubility (thermodynamic) in series [1] of 2.1 µM (≈ 1.05 µg/mL). Further, in series [2], the Papp B→A was determined as 30 ×10⁻⁶ cm/s. For the same molecule, in series [3], the microsomal CLint came out at 48 µL/min/mg. Moreover, the EC50 came to 61 nM in [4] and 160 nM in the series with Calu-6. Besides, the concentration for half-maximal inhibition (IC50) in series [5] stood at 0.2 nM. Besides, in series [6], the Papp A→B came out at 8 ×10⁻⁶ cm/s.

For orientation: thermodynamic solubility means the concentration in solution at equilibrium with solid. What is called Papp B→A is the apparent permeability from the basolateral to the apical side of a cell layer. Broadly, the EC50 is the midpoint of the concentration-response curve. The IC50 is the concentration that inhibits the measured activity by half. In general, Papp A→B refers to how fast a substance crosses the layer from the apical side.
